# HTR2A ag: agonists of mouse serotonin 5-HT2A receptor (HTR2A) | P35363 | CHO-K1 mHTR2A beta-arrestin complementation, luminescence; percent of 30 µM serotonin response | activation, % at 7.6 µM | 360,000 tested, 0.66% active;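 active means activation above a run cutoff, the mean activation of all tested compounds plus 3 SD, cut at about 14% in these data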;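 further: 0% = plate median of compound wells and 100% = 30 µM serotonin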
# Target sequence (P35363 whole entry, looked up): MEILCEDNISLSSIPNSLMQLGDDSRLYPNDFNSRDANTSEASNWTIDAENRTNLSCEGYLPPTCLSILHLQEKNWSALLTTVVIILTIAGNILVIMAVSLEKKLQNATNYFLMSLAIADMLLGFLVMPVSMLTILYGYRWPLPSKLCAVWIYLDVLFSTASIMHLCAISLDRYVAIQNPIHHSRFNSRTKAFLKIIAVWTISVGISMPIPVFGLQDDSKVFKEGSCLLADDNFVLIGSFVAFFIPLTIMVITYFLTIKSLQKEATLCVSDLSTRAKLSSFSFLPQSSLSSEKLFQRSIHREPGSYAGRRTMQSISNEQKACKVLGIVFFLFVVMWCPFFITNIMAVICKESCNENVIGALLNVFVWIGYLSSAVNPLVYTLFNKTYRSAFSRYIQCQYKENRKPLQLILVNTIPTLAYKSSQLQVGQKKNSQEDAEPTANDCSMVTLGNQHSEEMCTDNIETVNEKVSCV
# TMEM16A inh: blocks the mouse calcium-activated chloride channel TMEM16A | HEK293 TMEM16A/YFP iodide influx fluorescence, ionomycin | normalized B-score (activity score, 25-100; higher = stronger inhibition) at 10 µM | 310,000 tested, 1.2% active | Q8BHY3;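 active means ratio plate-corrected score three or more library SD toward inhibition, starting fluorescence score within five deviations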;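 further: score derived from kinetic fluorescence span divided by baseline fluorescence per well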
# TMEM16A act: activators or potentiators of mouse TMEM16A chloride channel; Q8BHY3; 340,000 tested, 0.3% active; HEK293 TMEM16A/YFP-H148Q/I152L, iodide quench fluorescence; hits give low values; AID 623877; B-score at 10 µM;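 active means fluorescence-ratio B-score plate-corrected deviation score at least 3 library SD below zero, with starting fluorescence score within 5 deviations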;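 further: channel opened by trigger with iodide after compound preincubation; score built on the fluorescence ratio of max minus min over baseline; more negative score means more quench and so TMEM16A activation or potentiation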
# MC4R antagonist: antagonists of human melanocortin 4 receptor (MC4R). MC4R-expressing cells, MTII-stimulated cAMP, LANCE TR-FRET. inhibition, % at 6.5 µM. 360,000 tested, 0.48% active. AID 540295;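 active means inhibition above its plate's cutoff, the mean of tested wells on that plate plus 3 SD, cut at about 29% in these data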;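 further: 0% = Melanotan II alone and 100% = Melanotan II plus saturating MCL0020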
#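 Material: U2OS-MC4R stable cell line | Reagent: Melanotan II challenge after compound preincubation | Doses: One concentration, 6.5 µM nominal | Incubation: 30-min compound preincubation, 1-h Melanotan II challenge, 1-h detection, room temperature | Signal: TR-FRET cAMP assay | Replicates: One well per compound, no replicates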
# MC4R barr agon: human MC4R agonism via beta-arrestin. P32245. activation, % at 8.9 µM. U2OS MC4R beta-arrestin complementation, luminescence; percent of melanotan II response, DMSO zero. 360,000 tested, 0.98% active;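 active means activation above a per-plate cutoff, the mean activation of sample wells on that plate plus 3 SD, cut at about 8% in these data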
# beta cell repl: MIN6 beta-cell proliferation induction; MIN6 cells proliferation, ATPlite luminescence, 48 h; cells starved in 0.2% serum; 100% = growth in 10% serum; proliferation, % at 10 µM; 330,000 tested, 0.29% active; AID 2380;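 active means compounds whose signal lies at least 3.5 SD above the mean of all wells on their plate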;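 further: 0% = DMSO-treated cells in low-serum medium and 100% = 10% serum control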
# Numbers without * were called inactive; i = inactive; x = no result given. Sampled rows, rich in hits. Any-hit rate of the full collection: about 3.4%.
SMILES,HTR2A ag,TMEM16A inh,TMEM16A act,MC4R antagonist,MC4R barr agon,beta cell repl
CCOC(=O)/C(=C\c1cccnc1)C(=O)c1cc(C(C)=O)c(Nc2ccccc2)s1,-3,25*,-11*,-17,-4,-3
O=C(Nc1ccc(S(=O)(=O)N2CCOCC2)cc1)c1cc(-c2cc(Cl)ccc2O)n[nH]1,-3,i,i,-13,9.1*,-7
CC1(C(=O)NS(=O)(=O)Cc2cccc(Cl)c2)CCN1C(=O)C/C=C/c1ccccc1 (stereo unspecified),-1,x,x,6,-2,x
C/C(=N\Nc1ccc(Cl)c(C(=O)O)c1)c1ccc(N2CCOCC2)cc1,-1,25*,i,-12,0,-1
CCCCC(CC)C(=O)Nc1ncc([N+](=O)[O-])s1 (stereo unspecified),-1,100*,i,6,-1,-6
O=C(c1ccc(CS(=O)(=O)c2ccc(Br)cc2)o1)N1CCOCC1,-1,i,i,3,2,8
CCCC(c1nnnn1Cc1cccs1)N1CCN(c2nc3ccccc3s2)CC1 (stereo unspecified),2,i,-13*,1,-1,-3
C#CCn1c2ccccc2c(=O)n1CCOc1ccccc1OC,-3,x,x,x,x,x
Cc1nn(C)cc1S(=O)(=O)N1CCN(c2ccccc2)CC1,-1,i,i,5,-1,-2
COC(=O)c1c(NC(=O)CCc2ccc(C)o2)sc(C)c1C,-1,100*,i,16,-2,-3
CCCCCC(=O)Cc1cc(O)cc2c1C(=O)Oc1cc(O)c(C(=O)O)c(CCCCC)c1O2,x,25*,x,x,x,-6
Cc1ccc(-c2nc3ccc(C)cn3c2CC2CCCCC2)cc1,11,x,x,x,x,x
COc1cccc(CN2CCC2(C)C(=O)Nc2cnc3ccccc3c2)c1F (stereo unspecified),-1,x,x,16,-1,x
COc1ccc(S(=O)(=O)N(Cc2cccs2)C2CCCC2)cc1,-4,100*,i,2,2,-1
COc1ccccc1N1CC(C(=O)Nc2ccccc2N2CCCC2)CC1=O (stereo unspecified),-3,i,i,11,5,4
CC(Sc1nnc2c(n1)[nH]c1ccccc12)C(=O)N(C)C1CCCCC1 (stereo unspecified),-2,100*,i,1,-1,1
CCCN(CCC)Cc1c(C(=O)N/N=C/c2ccncc2)nnn1-c1nonc1N,-4,i,i,9,-2,-5
CC1CCc2c(sc(NC(=O)CSc3nc(N)cc(=O)[nH]3)c2C(N)=O)C1 (stereo unspecified),-6,x,i,-25,-2,0
Cc1cccc(-n2c(N)cc(=O)nc2SCC(=O)Nc2nnc(C)s2)c1,12,x,i,15,-1,-2
NNc1ccc2c(C(F)(F)F)cc(C(F)(F)F)nc2n1,3,i,i,19,1,0
Cn1c(SCC(=O)Nc2ccccc2)nnc1-c1ccc(NC(=O)CCc2ccccc2)cc1,10,i,i,0,9.3*,-5
CC(=O)Nc1cc(-c2cccc(C(=O)N(C)C)c2)cn2c(-c3ccc(F)cc3)cnc12,-5,x,x,10,9.0*,x
CC(NC(=O)CSc1nc2c(c(C(F)(F)F)n1)CCc1ccccc1-2)c1ccccc1 (stereo unspecified),-3,100*,i,10,0,-5

# Screening data: PubChem BioAssay, several laboratories
